Laboratory results as given in ChEMBL document CHEMBL1121917, “Structure--activity relationships in a broad-spectrum anthelmintic series. Acid chloride phenylhydrazones. 1. Aryl substitutions and chloride variations” (1981).

Legend:
Canis familiaris [1] = species: Canis familiaris; experiment: Percent reduction in Uncinaria eggs per gram, after treatment of 100 mg/dog dose of compound in a single treatment; assay type: functional, Canis lupus familiaris, Egg
Canis familiaris [2] = species: Canis familiaris; experiment: Percentt reduction in Toxascaris eggs per gram, after treatment of 100 mg/dog dose of compound in a single treatment; assay type: functional, Canis lupus familiaris, Egg
Canis familiaris [3] = species: Canis familiaris; experiment: Percent reduction in Ancylostoma eggs per gram, after treatment of 100 mg/dog dose of compound in a single treatment; assay type: functional, Canis lupus familiaris, Egg
Procedure, shortened: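 Dogs naturally infected with Toxascaris leonina were experimentally infected with mixed Ancylostoma caninum and Uncinaria stenocephala larvae. Finely ground compound was given orally in gelatin capsules. Fecal egg counts were taken three times before and three times after treatment, and activity was taken as the fall in egg counts.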

Mus musculus [4] = species: Mus musculus; experiment: Percent clearance of Nematospiroides dubius from mouse after oral treatment of 1.87 mg/mouse/day; assay type: functional
Procedure, shortened: (§1)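 Mice naturally carrying Syphacia obvelata were experimentally infected with Nematospiroides dubius and Hymenolepis nana, then grouped after a 2-week prepatency. Finely ground compound was suspended in aqueous 0.10% carboxymethylcellulose, 0.04% polysorbate 80 and 0.0042% polyparaben, and 0.1 mL was given orally by cannula once daily for 4 days to five mice. Necropsy followed 2 days later, scoring presence or absence of each parasite. Control clearance was subtracted from the treated clearance.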

Ovis aries [5] = experiment: Percent reduction in Trichostrongylus eggs per gram, after treatment with 350 mg/kg dose of compound perorally in sheep; assay type: functional, Egg; conditions: route oral
Ovis aries [6] = experiment: Percent reduction in Trichostrongylus eggs per gram, after treatment with 400 mg/kg dose of compound perorally in sheep; assay type: functional, Egg; conditions: route oral
Procedure, shortened: (§2)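 Naturally parasitized lambs, dosed orally either with a suspension by stomach tube or with finely ground compound in gelatin capsules by balling gun. Activity was scored by the clinical test method, meaning a significant fall in helminth egg counts after treatment.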

Ovis aries [7] = experiment: Percent reduction in Trichostrongylus eggs per gram, after treatment with 450 mg/kg dose of compound perorally in sheep; assay type: functional, Egg; conditions: route oral; procedure, shortened: as §2
Ovis aries [8] = experiment: Percent reduction in Trichostrongylus eggs per gram, treatment of 100 mg/kg dose of compound perorally in sheep; assay type: functional, Egg; conditions: route oral
Ovis aries [9] = experiment: Percent reduction in Trichuris eggs per gram, after treatment of 100 mg/kg dose of compound perorally in sheep; assay type: functional, Egg; conditions: route oral
Ovis aries [10] = experiment: Percent reduction in Trichuris eggs per gram, after treatment of with 200 mg/kg dose of compound perorally in sheep; assay type: functional, Egg; conditions: route oral
Ovis aries [11] = experiment: Percent reduction in Trichuris eggs per gram, after treatment with 400 mg/kg dose of compound perorally in sheep; assay type: functional, Egg; conditions: route oral; procedure, shortened: as §2
Ovis aries [12] = experiment: Percent reduction in Haemonchus eggs per gram, after treatment of 250 mg/kg dose of compound perorally in sheep; assay type: functional, Egg; conditions: route oral
Procedure, shortened: (§3)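 Naturally parasitized lambs received compound orally, either as the aqueous suspension by stomach tube or as finely ground powder in gelatin capsules by balling gun. Activity was judged by the clinical test method, as a significant decrease in posttreatment helminth egg counts.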

Ovis aries [13] = experiment: Percent reduction in Strongyloides eggs per gram, after treatment of 100 mg/kg dose of compound perorally in sheep; assay type: functional, Egg; conditions: route oral; procedure, shortened: as §2
Ovis aries [14] = experiment: Percent reduction in Strongyloides eggs per gram, after treatment with 450 mg/kg dose of compound perorally in sheep; assay type: functional, Egg; conditions: route oral; procedure, shortened: as §2
Ovis aries [15] = experiment: Percent reduction in Haemonchus eggs per gram, after treatment of 200 mg/kg dose of compound perorally in sheep; assay type: functional, Egg; conditions: route oral; procedure, shortened: as §3
Ovis aries [16] = experiment: Percent reduction in Nematodirus eggs per gram, after treatment with 250 mg/kg dose of compound perorally in sheep; assay type: functional, Egg; conditions: route oral
Procedure, shortened: (§4)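 Naturally parasitized lambs were dosed orally at the stated mg/kg. Dosing was either as a suspension of finely ground compound by stomach tube, or as ground compound weighed into gelatin capsules and given by balling gun. Activity was scored by the clinical test method: the decrease in posttreatment helminth eggs per gram.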

Ovis aries [17] = experiment: Percent reduction in Nematodirus eggs per gram, after treatment with 350 mg/kg dose of compound perorally in sheep; assay type: functional, Egg; conditions: route oral; procedure, shortened: as §4
Ovis aries [18] = experiment: Percent reduction in Nematodirus eggs per gram, after treatment with 400 mg/kg dose of compound perorally in sheep; assay type: functional, Egg; conditions: route oral; procedure, shortened: as §4
Ovis aries [19] = experiment: Percent reduction in Oesophagostomum eggs per gram, after treatment of 100 mg/kg dose of compound perorally in sheep; assay type: functional, Egg; conditions: route oral; procedure, shortened: as §4
Ovis aries [20] = experiment: Percent reduction in Haemonchus eggs per gram, after treatment with 450 mg/kg dose of compound perorally in sheep; assay type: functional, Egg; conditions: route oral; procedure, shortened: as §4
Ovis aries [21] = experiment: Percent reduction in Moniezia eggs per gram, after treatment of 200 mg/kg dose of compound perorally in sheep; assay type: functional, Egg; conditions: route oral; procedure, shortened: as §4
Ovis aries [22] = experiment: Percent reduction in Moniezia eggs per gram, after treatment with 400 mg/kg dose of compound perorally in sheep; assay type: functional, Egg; conditions: route oral; procedure, shortened: as §4
Ovis aries [23] = experiment: Percent reduction in Nematodirus eggs per gram, after treatment of 200 mg/kg dose of compound perorally in sheep; assay type: functional, Egg; conditions: route oral; procedure, shortened: as §4
Ovis aries [24] = experiment: Percent reduction in Nematodirus eggs per gram, after treatment of 100 mg/kg dose of compound perorally in sheep; assay type: functional, Egg; conditions: route oral; procedure, shortened: as §4
Ovis aries [25] = experiment: Percent reduction in Strongyloides eggs per gram, after treatment with 350 mg/kg dose of compound perorally in sheep; assay type: functional, Egg; conditions: route oral; procedure, shortened: as §2
Ovis aries [26] = experiment: Percent reduction in Strongyloides eggs per gram, after treatment with 400 mg/kg dose of compound perorally in sheep; assay type: functional, Egg; conditions: route oral; procedure, shortened: as §2
Ovis aries [27] = experiment: Percent reduction in Ostertagia eggs per gram, after treatment with 350 mg/kg dose of compound perorally in sheep; assay type: functional, Egg; conditions: route oral; procedure, shortened: as §2
Ovis aries [28] = experiment: Percent reduction in Ostertagia eggs per gram, after treatment with 400 mg/kg dose of compound perorally in sheep; assay type: functional, Egg; conditions: route oral; procedure, shortened: as §2
Ovis aries [29] = experiment: Percent reduction in Ostertagia eggs per gram, after treatment with 450 mg/kg dose of compound perorally in sheep; assay type: functional, Egg; conditions: route oral; procedure, shortened: as §2
Ovis aries [30] = experiment: Percent reduction in Trichostrongylus eggs per gram, after ral treatment of 200 mg/kg dose of compound perorally in sheep; assay type: functional, Egg; conditions: route oral; procedure, shortened: as §2
Ovis aries [31] = experiment: Percent reduction in Trichostrongylus eggs per gram, after oral treatment of 250 mg/kg dose of compound perorally in sheep; assay type: functional, Egg; procedure, shortened: as §2
Ovis aries [32] = experiment: Percent reduction in Oesophagostomum eggs per gram, after treatment with 350 mg/kg dose of compound perorally in sheep; assay type: functional, Egg; conditions: route oral; procedure, shortened: as §4
Ovis aries [33] = experiment: Percent reduction in Oesophagostomum eggs per gram, after treatment with 400 mg/kg dose of compound perorally in sheep; assay type: functional, Egg; conditions: route oral; procedure, shortened: as §4
Ovis aries [34] = experiment: Percent reduction in Ostertagia eggs per gram, after oral treatment of 250 mg/Kg dose of compound perorally in sheep; assay type: functional, Egg; procedure, shortened: as §4
Ovis aries [35] = experiment: Percent reduction in Haemonchus eggs per gram, after oral treatment of 100 mg/kg dose of compound perorally in sheep; assay type: functional, Egg; procedure, shortened: as §3
Ovis aries [36] = experiment: Percent reduction in Oesophagostomum eggs per gram, after treatment of 200 mg/kg dose of compound perorally in sheep; assay type: functional, Egg; conditions: route oral; procedure, shortened: as §4
Ovis aries [37] = experiment: Percent reduction in Oesophagostomum eggs per gram, after treatment with 250 mg/kg dose of compound perorally in sheep; assay type: functional, Egg; conditions: route oral; procedure, shortened: as §4
Ovis aries [38] = experiment: Percent reduction in Trichuris eggs per gram, after treatment with 250 mg/kg dose of compound perorally in sheep; assay type: functional, Egg; conditions: route oral; procedure, shortened: as §2
Ovis aries [39] = experiment: percent reduction in Strongyloides eggs per gram, after treatment with 250 mg/kg dose of compound perorally in sheep; assay type: functional, Egg; conditions: route oral
Ovis aries [40] = experiment: Percent reduction in Ostertagia eggs per gram, after treatment of 200 mg/kg dose of compound perorally in sheep; assay type: functional, Egg; conditions: route oral; procedure, shortened: as §4
Ovis aries [41] = experiment: Percent reduction in Cooperia eggs per gram, after treatment of 100 mg/kg dose of compound perorally in sheep; assay type: functional, Egg; conditions: route oral; procedure, shortened: as §3
Ovis aries [42] = experiment: Percent reduction in Cooperia eggs per gram, after treatment of 200 mg/kg dose of compound perorally in sheep; assay type: functional, Egg; conditions: route oral; procedure, shortened: as §3
Ovis aries [43] = experiment: Percent reduction in Cooperia eggs per gram, after treatment with 400 mg/kg dose of compound perorally in sheep; assay type: functional, Egg; conditions: route oral; procedure, shortened: as §3
Ovis aries [44] = experiment: Percent reduction in Strongyloides eggs per gram, after treatment of 200 mg/kg dose of compound perorally in sheep; assay type: functional, Egg; conditions: route oral; procedure, shortened: as §2
Ovis aries [45] = experiment: Percent reduction in Ostertagia eggs per gram, after treatment of 100 mg/kg dose of compound perorally in sheep; assay type: functional, Egg; conditions: route oral; procedure, shortened: as §4
Mus musculus [46] = species: Mus musculus; experiment: Percent clearance of Hymenolepis nana from mouse after oral treatment of 1.87 mg/mouse/day; assay type: functional; procedure, shortened: as §1
Ovis aries [47] = experiment: Percent reduction in Trichuris eggs per gram, after treatment with 450 mg/kg dose of compound perorally in sheep; assay type: functional, Egg; conditions: route oral; procedure, shortened: as §2
Ovis aries [48] = experiment: Percent reduction in Haemonchus eggs per gram, after treatment with 400 mg/kg dose of compound perorally in sheep; assay type: functional, Egg; conditions: route oral; procedure, shortened: as §4
Ovis aries [49] = experiment: Percent reduction in Trichuris eggs per gram, after treatment with 350 mg/kg dose of compound perorally

FC(F)(F)c1cccc(/C(Cl)=N/Nc2ccccc2)c1
Reduction (Canis familiaris [1]): 100% | Reduction (Canis familiaris [2]): 100% | Reduction (Canis familiaris [3]): 100% | Parasite_Clearance (Mus musculus [4]): 0% | Reduction (Ovis aries [5]): 100% | Reduction (Ovis aries [6]): 100% | Reduction (Ovis aries [7]): 100% | Reduction (Ovis aries [8]): 97% | Reduction (Ovis aries [9]): 35% | Reduction (Ovis aries [10]): 0% | Reduction (Ovis aries [11]): 62% | Reduction (Ovis aries [12]): 84% | Reduction (Ovis aries [13]): 98% | Reduction (Ovis aries [14]): 100% | Reduction (Ovis aries [15]): 99% | Reduction (Ovis aries [16]): 29% | Reduction (Ovis aries [17]): 100% | Reduction (Ovis aries [18]): 100% | Reduction (Ovis aries [19]): 100% | Reduction (Ovis aries [20]): 100% | Reduction (Ovis aries [21]): 100% | Reduction (Ovis aries [22]): 100% | Reduction (Ovis aries [23]): 100% | Reduction (Ovis aries [24]): 100% | Reduction (Ovis aries [25]): 100% | Reduction (Ovis aries [26]): 100% | Reduction (Ovis aries [27]): 100% | Reduction (Ovis aries [28]): 100% | Reduction (Ovis aries [29]): 100% | Reduction (Ovis aries [30]): 99% | Reduction (Ovis aries [31]): 71% | Reduction (Ovis aries [32]): 100% | Reduction (Ovis aries [33]): 100% | Reduction (Ovis aries [34]): 86% | Reduction (Ovis aries [35]): 98% | Reduction (Ovis aries [36]): 100% | Reduction (Ovis aries [37]): 91% | Reduction (Ovis aries [38]): 57% | Reduction (Ovis aries [39]): 59% | Reduction (Ovis aries [40]): 100% | Reduction (Ovis aries [41]): 100% | Reduction (Ovis aries [42]): 100% | Reduction (Ovis aries [43]): 100% | Reduction (Ovis aries [44]): 100% | Reduction (Ovis aries [45]): 98% | Parasite_Clearance (Mus musculus [46]): 75% | Reduction (Ovis aries [47]): 0% | Reduction (Ovis aries [48]): 100% | Reduction (Ovis aries [49]): 0%
